Screening results (PubChem BioAssay)
PolyA inhibitor: inhibitors of polyadenylation in S. cerevisiae; actives 0.02% (n = 300,000); activity score, % at 12 µM; S. cerevisiae SKY197-pL101 polyadenylation reporter, beta-gal luminescence; efflux-impaired pdr1/pdr3 knockout yeast; score 100 = 6 SD above DMSO;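 active means lowest replicate activity score at least 50, where 100 means six control SD above control mean; inconclusive means lowest score under 50 but half or more replicates reach 50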;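 further: yeast exposed to compound for 9 h at 30 °C; higher score means more reporter readthrough which indicates perturbed polyadenylation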
CHT allo act: human CHT allosteric activation | CHT-expressing cells, membrane potential dye, choline EC20; stronger effect = higher value; LV-AA mutant CHT in HEK293 cells | Q9GZV3 | B-score at 10 µM | actives 0.49% (n = 310,000);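 active means initial fluorescence not abnormally high and integrated response B-score, plate-corrected, over 3 SD above library mean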
Target sequence (Q9GZV3 whole entry, looked up): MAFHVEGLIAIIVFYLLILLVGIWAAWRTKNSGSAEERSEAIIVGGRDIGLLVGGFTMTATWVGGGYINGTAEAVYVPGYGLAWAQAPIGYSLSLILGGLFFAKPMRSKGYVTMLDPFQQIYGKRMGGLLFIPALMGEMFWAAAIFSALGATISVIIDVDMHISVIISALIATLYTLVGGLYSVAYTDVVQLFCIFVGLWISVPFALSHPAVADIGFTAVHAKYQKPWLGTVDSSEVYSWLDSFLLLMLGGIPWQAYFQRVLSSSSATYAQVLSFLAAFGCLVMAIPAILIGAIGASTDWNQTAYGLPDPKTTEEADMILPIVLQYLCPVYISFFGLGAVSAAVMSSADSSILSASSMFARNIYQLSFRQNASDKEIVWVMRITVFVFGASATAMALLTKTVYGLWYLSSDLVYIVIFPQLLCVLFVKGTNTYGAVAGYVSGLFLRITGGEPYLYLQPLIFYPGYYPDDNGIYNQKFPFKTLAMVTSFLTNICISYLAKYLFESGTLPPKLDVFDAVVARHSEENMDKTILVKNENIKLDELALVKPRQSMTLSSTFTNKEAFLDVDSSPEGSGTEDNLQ
CHT inh: inhibits the human high affinity choline transporter; Q9GZV3; actives 0.86% (n = 310,000); B-score at 10 µM; AID 488975; CHT-expressing cells, membrane potential dye, choline response; stronger effect = lower value;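 active means B-score over 3 SD under the library average, and starting fluorescence ratio not unusually high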;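 further: choline stimulus applied at its EC90 after an EC20 pre-addition; B-score computed on integrated fluorescence ratio after choline addition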
T cruzi repl: T. cruzi replication inhibition; T. cruzi beta-gal in NIH3T3, luminescence, 90 h; inhibition, % (test concentration not listed); actives 1.4% (n = 300,000);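 active means mean inhibition across valid replicates above about 55%, limit read from the data; inconclusive means mean below that limit but half or more replicates reach it; inactive means mean below it, under half of replicates reach it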;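 further: signal also drops with host cell toxicity which is not excluded here; 0% = plate median of DMSO wells and 100% = zero luminescence signal; higher percent means less beta-gal luminescence so fewer parasites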
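Test system: β-gal T. cruzi (Tulahuen C4) inside NIH/3T3 cells / Quantity: 5,000 cells/well / Measured by: luminescence from GalScreen with 0.05% NP40, read after 60 min / Medium: DMEM plus 2% FBS / Measure: parasite load inhibition, % / Reagent: Tulahuen C4 trypomastigotes, 5000/well / Schedule: co-culture of at least 90 h after 3 h attachment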
CHT act confirm: human CHT activation, confirmatory screen | CHT-expressing cells, membrane potential dye fluorescence (FDSS); % of choline EC20–EC90 response window; HEK293 expressing CHT LV-AA mutant; choline added at its EC20 | actives 91% (n = 2,500) | shares compounds with CHT allo act | activation, % at 10 µM;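 active means primary screen active, with duplicate mean activation above negative control mean plus 3 SD, cut at about 11% in these data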
HEK293 MP dye: CHT activator counter-screen hit in parental HEK293 cells; membrane potential dye fluorescence (FDSS); measured after EC20 choline addition; shares compounds with CHT allo act; ratio readout change at 10 µM, hits read low; actives 62% (n = 2,500); AID 623908;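 active means duplicate-averaged ratio beyond 3 SD from buffer wells, up or down, though filed actives are nearly all decreases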
* hit, by the source's call; i = inactive; u = inconclusive; x = not tested or not shown. The list is not random: actives were taken first. Their share in the collection is about 2.6%.

SMILES	PolyA inhibitor	CHT allo act	CHT inh	T cruzi repl	CHT act confirm	HEK293 MP dye
COc1ccc(S(=O)(=O)NCC(=O)N(CC(=O)NCC2CCCO2)Cc2ccccc2)cc1 (stereo not given)	13	i	i	-4	x	x
CS(=O)(=O)N1CCc2cc(C(=O)Nc3ccc(O)cc3)ccc21	0	i	i	-25	x	x
CCOC(=O)[C@@H]1[C@H]2COc3ccccc3[C@@H]2N2C(=O)N(c3cccc(C)c3)C(=O)[C@]12C	-6	i	i	-7	x	x
CCN(Cc1ccccc1)CC(O)COC(c1ccc(OC)cc1)c1ccc(OC)cc1 (stereo not given)	-11	i	i	43	15*	i
COc1ccc(-n2cc(CNCCCN3CCCC3=O)c(-c3ccccc3Cl)n2)cc1	24	6.3*	i	16	19*	i
Cc1nc(Nc2ccc(Cl)cc2)c2nnn(Cc3ccccc3)c2n1	0	i	i	17	x	x
Cc1cc(OC(F)F)ccc1NC(=O)Nc1ccc2c(c1)OCO2	12	i	i	-2	x	x
Cc1cc(N2CCOCC2)nc2ccc(NC(=S)NCCN(C)C)cc12	-24	i	i	-5	45*	-33*
O=C(CCCc1nc(-c2ccccc2)no1)NC1CCCCC1	1	i	i	-9	x	x
Cc1cccc2nc(-c3cccnc3)c(Nc3ccccc3)n12	-6	12*	i	8	28*	-29*
FC(F)(F)COc1nc(OCC(F)(F)F)nc(N2CCN(c3ccccc3)CC2)n1	x	7.1*	i	x	31*	i
N=c1c(C(=O)NC2CCCC2)cc2c(=O)n3ccccc3nc2n1CCN1CCOCC1	12	i	i	3	48*	-38*
Cc1ccn2cc(-c3cccc([N+](=O)[O-])c3)nc2c1	x	i	i	x	39*	-46*
N#C/C(=N\Nc1c(Cl)cccc1Cl)C(=O)NN	-14	12*	i	24	19*	-40*
CCOc1ccc(S(=O)(=O)NCc2ccco2)c2ccccc12	-23	i	i	2	17*	i
CC(C)Cc1ccc(C(C)C(N)=NCCc2ccccc2)cc1 (stereo not given)	-13	13*	i	47	6	i
COc1ccc(C2=NC(C)(C)Cc3cc(OC)c(OC)cc32)cc1	-10	8.3*	i	-11	67*	-84*
O=C(COc1ccccc1Cl)Nc1ccc(S(=O)(=O)N2CCOCC2)cc1	3	i	i	3	x	x
COc1ccc(C(=O)N/C(=C\c2cn(C)c3ccccc23)C(=O)NCCCn2ccnc2)cc1	4	i	i	3	x	x
CC(C)Oc1ccc(CN2CCCC(CO)(Cc3ccccc3)C2)cc1CO (stereo not given)	-2	i	i	17	x	x
Fc1ccc(-c2nn(-c3ccccc3)cc2CNCc2ccccc2)cc1	-6	i	i	u	x	x
CC1CN(C(=O)CCC(=O)N2CCCCC2)c2cc(Cl)ccc2O1 (stereo not given)	-1	i	i	-2	x	x
C[n+]1ccc(C(=O)NCCC[N+](C)(C)C)cc1/C=N/O	1	7.3*	i	0	44*	-31*
NCc1cc2c3c(c1)CCCN3CCC2	24	i	i	-13	13*	-100*
Cc1cccc2nc(-c3cccnc3)c(NCCC(C)C)n12	-23	i	i	21	41*	i
SMILES	PolyA inhibitor	CHT allo act	CHT inh	T cruzi repl	CHT act confirm	HEK293 MP dye
CCCCCn1c(=O)[nH]c2cc(C(=O)NC3CCN(Cc4ccccc4)CC3)ccc2c1=O	10	i	i	35	x	x
O=C(C1=C[C@H](c2ccc3c(c2)OCO3)C[C@H](OCCCCO)O1)N1CCN(Cc2ccc3c(c2)OCO3)CC1	-21	i	i	29	x	x
c1ccc(-c2c[n+]3c(n2-c2ccccc2)SCC3)cc1	3	6.6*	i	55*	49*	-33*
CCc1nnc(NC(=O)CN2CCN(Cc3ccc(F)cc3)CC2)s1	18	i	i	33	x	x
CC(=O)Nc1ccc(C(=O)OCC(=O)c2cccc([N+](=O)[O-])c2)cc1	2	i	i	-16	x	x
c1cc(-c2sc(-c3ccncc3)c(-c3ccncc3)c2-c2ccncc2)ccn1	3	i	i	18	59*	-47*
CCN1CCN(c2cc3c(cc2F)c(=O)c(C(=O)O)cn3C2CC2)CC1	9	8.7*	i	-2	54*	-58*
CCCn1c(CN2CCN(C(=O)OCC)CC2)nc2cc(NC(=O)CC)ccc21	21	i	i	-1	9.8*	i
Cc1nn(C)cc1S(=O)(=O)Nc1cccc(Cl)c1	2	i	i	2	x	x
O=C(N/N=C/c1ccncc1)c1sc2ccccc2c1Cl	16	i	i	3	x	x
C=CCOC(=O)c1ccc(-n2cncn2)nc1	-8	i	i	-1	21*	i
CCOC(=O)c1sc2nccc(OC)c2c1N=CN(C)C	16	6.6*	i	5	63*	-35*
COc1ccc(C(CCNCc2ccc(OC)c(OC)c2)c2ccc(F)cc2)cc1 (stereo not given)	4	7.4*	i	18	28*	i
CC(C)CN1CCN(Cc2cccn2-c2ccc(Cl)cn2)CC1CCO (stereo not given)	9	i	i	24	54*	i
Cc1ccccc1/C=C/c1cccc[n+]1C	-8	i	i	14	45*	-55*
CC(C)Cn1c(/C=C/c2ccccc2)nc2ccccc21	-4	i	i	-2	23*	i
O=C(c1cc([N+](=O)[O-])ccc1N1CCCCC1)N1CCc2ccccc21	-2	i	i	6	35*	i
COc1ccc(N(C)C(=O)C2CCN(S(=O)(=O)c3cccc4nonc34)CC2)cc1	-8	i	i	18	x	x
CCN1CCc2c(sc(NC(=O)c3ccc(S(=O)(=O)N(C)CC4CCCO4)cc3)c2C(N)=O)C1 (stereo not given)	u	i	i	-4	69*	-38*
O=C1N[C@@H](Cc2ccccc2)C(=O)N2[C@H]1C[C@]1([C@]34C[C@H]5C(=O)N[C@@H](Cc6ccccc6)C(=O)N5[C@H]3N(S(=O)(=O)c3ccccc3)c3ccccc34)c3ccccc3N(S(=O)(=O)c3ccccc3)[C@H]21	-19	i	i	7	x	x
COc1ccc(C(=O)C2CCCN(Cc3cnc(N4CCOCC4)s3)C2)cc1F (stereo not given)	0	i	i	38	x	x
CCCCCCCn1c2c(c(=N)c3ccccc31)CCC2	-10	17*	i	67*	75*	-43*
O=C(COc1ccc(C(=O)c2ccccc2)cc1)Nc1cccnc1	-1	i	i	-5	x	x
CCN(Cc1ccccc1)C(=O)Cn1c(=O)n(CC(=O)N2CCCCC2)c(=O)c2sccc21	-3	i	i	6	x	x
NC1=NC[C@H](Cc2ccc(O)cc2)N1CCc1cc(C(F)(F)F)cc(C(F)(F)F)c1	-16	i	i	7	x	x
CCCCC(=O)Nc1ccccc1N1CCN(c2ccccc2)CC1	-2	i	i	-7	22*	i
O=C(NC1CCCC1)C1CCN(C(=O)c2ccc(Cl)cc2)CC1	-18	i	i	-5	x	x
CCN(CC)CCNc1nc2c(c(=O)[nH]c(=O)n2C)n1CC(O)COc1ccc(Cl)cc1Cl (stereo not given)	0	9.5*	i	-4	53*	-53*
